Compound activity as filed in PubChem BioAssay.
This is a sample that favours compounds with a hit; in the whole collection about 1.6% have one here.
L929 necroptosis: inhibitors of zVAD-triggered necroptosis, primary screen, L929 cells. AID 1377, 2008. L929 zVAD necroptosis rescue, ATP luminescence, 24 h; with zVAD 60 µM. 220,000 compounds, 0.38% hits. viability rescue, % at 10 µM;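 active means activation, scaled between plate controls, above about 75%, limit read from the data; inactive means activation under that limit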
Mdm2 ligase inh: MDM2-luciferase reporter signal enhancers, primary screen, MDM2 E3 ligase inhibitor project, cell-based, luminescence, 1536-well; signal enhancement, % at 5 µM; AID 1230, 2008; cell-based MDM2 ubiquitination luciferase reporter, 2 h; 0 = plate control, 100 = twice control, blank-subtracted; 210,000 compounds, 0.11% hits;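 active means signal enhancement of 30% or more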;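 further: luminescence tracks abundance of the self-degrading MDM2-luciferase fusion protein; higher signal means inhibition of MDM2 E3 ligase activity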
Target sequence (Q00987 whole entry, looked up, the tested form may be a part): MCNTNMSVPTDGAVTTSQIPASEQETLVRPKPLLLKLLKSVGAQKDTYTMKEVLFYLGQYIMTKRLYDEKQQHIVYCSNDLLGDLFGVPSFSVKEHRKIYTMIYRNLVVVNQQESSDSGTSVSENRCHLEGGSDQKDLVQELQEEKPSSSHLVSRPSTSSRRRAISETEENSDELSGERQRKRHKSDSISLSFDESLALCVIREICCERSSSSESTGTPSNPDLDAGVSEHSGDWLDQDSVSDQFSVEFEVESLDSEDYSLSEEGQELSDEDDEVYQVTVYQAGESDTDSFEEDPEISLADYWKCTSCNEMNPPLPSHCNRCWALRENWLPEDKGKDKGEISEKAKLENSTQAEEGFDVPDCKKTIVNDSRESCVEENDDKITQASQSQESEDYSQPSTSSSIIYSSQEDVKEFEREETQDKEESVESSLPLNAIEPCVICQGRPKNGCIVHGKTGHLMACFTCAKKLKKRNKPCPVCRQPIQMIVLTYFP
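Assay system: stable mammalian line carrying autodegrading MDM2–luciferase fusion reporter; amount: 2000 cells seeded into each well; buffer or medium: DMEM; benchmarks: plate control and blank wells; signal: luciferase luminescence; timing: 2 h compound exposure at 37 °C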
TNF necrop inh: inhibitors of TNF-alpha triggered necroptosis, primary screen, cell-based, Jurkat FADD-/-, single concentration; Jurkat FADD-/- TNF necroptosis rescue, ATP luminescence, 24 h; 0 = TNF only, 100 = no-TNF cells; 220,000 compounds, 0.068% hits; AID 463075, 2010; activation (protection from cell death), % at 10 µM;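 active means activation, meaning protection from cell death, of at least 50% relative to plate controls; inactive means activation below 50%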;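 further: necroptosis triggered by 40 ng/mL TNF-alpha added together with compound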
Pf gametocyte: late stage P. falciparum gametocyte viability inhibitors, primary screen, ATP luminescence, HTS; P. falciparum stage V gametocytes, 24 h; inhibition, % at 10.9 µM; AID 743093, 2013; 150,000 compounds, 0.065% hits;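 active means inhibition above the mean plus 3 SD of compounds within the control limits, set per campaign, cut at about 38% in these data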
Wee1 stabilizer: Wee1 degradation inhibitors, primary screen, cell-based, HeLa, Wee1K328M-luciferase, luminescence; HeLa Luc-Wee1K328M stability; 100% = proteasome inhibitor MG132 effect; Wee1-like protein kinase (Homo sapiens), P30291; 220,000 compounds, 1.2% hits; AID 1321, 2008; reporter increase, % at 5 µM;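 active means activation above the mean of all tested compounds plus 3 SD, set per screening run, cut at about 8.8% in these data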;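 further: cells exposed to compound for 20 h before luminescence read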
Large screens that a line does not name were inactive.

COc1ccc(NC(=O)C/C(C)=N/NC(=O)C(=O)NC(C)C)c(OC)c1	Wee1 stabilizer 9.7
O=C(CSC1=Nc2ccccc2C2CC=NN12)Nc1ccc2c(c1)OCO2 (centres undefined)	none (no result: Pf gametocyte)
COP(=O)(OC)c1nc(-c2cccc3ccccc23)oc1NCc1ccccc1	none
CCOC(=O)N1CCN(C(=O)c2cc3c(s2)-c2ccc(Cl)cc2S(=O)(=O)C3)CC1	Wee1 stabilizer 10
O=C1NC(Cc2c[nH]c3ccccc23)C(=O)N1CCOc1ccc(F)cc1 (centres undefined)	TNF necrop inh 64.7
O=C(CSc1ncnc2ccccc12)NCC(=O)c1ccccc1	Wee1 stabilizer 10.3
Cc1cc(C)cc(N(CCC#N)C(=O)CSC2=Nc3ccccc3C3CC=NN23)c1 (centres undefined)	Wee1 stabilizer 9.9
Cc1nnc(SCCN2CCOCC2)c2nn(-c3ccccc3F)c(C)c12	Mdm2 ligase inh 78.8
CCOC(=O)COc1cc(N)c(Cl)cc1Cl	Wee1 stabilizer 12.8
Cc1ccc(N(Cc2cc3ccccc3[nH]c2=O)S(=O)(=O)c2ccccc2)cc1	none (no result: Pf gametocyte)
C/C(CCS(=O)(=O)c1ccccc1)=N/O	Pf gametocyte 38
O=[N+]([O-])c1ccc(O)c(C=Nc2ccc3c(c2)OCO3)c1	none
O=C(CCCn1c(=O)[nH]c2ccsc2c1=O)N1CCN(c2ccccn2)CC1	Wee1 stabilizer 10.8 (no result: Pf gametocyte)
COC(=O)c1ccc(CSc2nc(-c3ccc(OC)cc3)nc3c2c(=O)n(C)c(=O)n3C)o1	none (no result: Mdm2 ligase inh, Pf gametocyte)
Cc1cccc2c1c1ccc3c(c1n2C)C(=O)C=CC3=O	Mdm2 ligase inh 53.6 (no result: Pf gametocyte)
O=C(/C=C/c1cccc2ccccc12)c1ccncc1	none (no result: Pf gametocyte)
Fc1ccccc1N1CCN(CCCc2ccccc2)CC1	none (no result: L929 necroptosis, Mdm2 ligase inh, TNF necrop inh, Wee1 stabilizer)
O=C1C2C3C=CC(C2C(=O)N1c1ccc(O)cc1)C1C2C(=O)N(c4ccc(O)cc4)C(=O)C2C31 (centres undefined)	none (no result: Mdm2 ligase inh)
OC(C#CCN1CCCCCC1)(c1ccccc1)c1cccnc1 (centres undefined)	none
O=C1Nc2ccccc2N(O)N1c1ccc(S(=O)(=O)N2CCCCCC2)cc1	Wee1 stabilizer 9.7
COc1ccc(C(=O)NC(NC(=O)c2ccc(OC)c(OC)c2)c2ccccc2F)cc1OC	Wee1 stabilizer 9.9 (no result: L929 necroptosis)
CCn1c(SCC(=O)NNC(=O)c2ccc(C)cc2)nnc1-c1ccco1	none
O=C(CSCc1ccccc1)N1CCN(c2ccccc2)CC1	Wee1 stabilizer 9.0
Cn1c(=O)[nH]c(=O)c2c1nc(N1CCOCC1)n2CC(O)COc1ccccc1 (centres undefined)	none (no result: Pf gametocyte)
Cc1nn(-c2nnc(NCc3ccccc3)nn2)c(C)c1Br	Mdm2 ligase inh 33.9
O=C(N/N=C/c1ccncc1)NC12CC3CC(CC(C3)C1)C2	none
O=C(O)c1ccc(C(=O)c2ccc3c(c2)C(=O)N(CC2CCCO2)C3=O)cc1 (centres undefined)	Wee1 stabilizer 10.3
O=C(CN1CCN(Cc2ccccc2)CC1)N/N=C/C=C/c1ccco1	none (no result: Pf gametocyte)
CCCc1c(C)[nH]c2ccc(NC(C)=O)cc2c1=O	Wee1 stabilizer 8.9 (no result: Pf gametocyte)
Oc1ccccc1-c1nc(/C=C/c2ccccc2)nn1-c1ccccc1	Wee1 stabilizer 9.6
Cc1ccc(C)c2[nH]c(=O)c(CCNC(=O)CC(C)(C)C)cc12	none (no result: Pf gametocyte)
COc1ccc(Cl)cc1S(=O)(=O)NCc1cccnc1	none
Cc1ccc(NC(=O)Nc2ncccc2C)cc1	none (no result: Pf gametocyte)
Cc1cc(NC(=O)c2cc3n(n2)C(C(F)(F)F)CC(c2ccco2)N3)no1 (centres undefined)	Wee1 stabilizer 9.9 (no result: Pf gametocyte)
Cc1cc(NC(=O)C2COc3ccccc3O2)no1 (centres undefined)	TNF necrop inh 90.4 (no result: Pf gametocyte)
CCCc1c(C)c2c(C)[nH]nc2oc1=O	none (no result: Pf gametocyte)
CC(=O)Nc1cc2c(cc1C(C)=O)OCCO2	Wee1 stabilizer 9.0
Cc1ccc(OCC(=O)N/N=C/c2cn(C)c3ccccc23)cc1	Wee1 stabilizer 9.2
Cc1ccc(NC(=O)/C(=C\c2ccc([N+](=O)[O-])cc2)NC(=O)c2ccccc2)cc1	none (no result: Pf gametocyte)
O=C(CN1CCN(Cc2ccccc2)CC1)N/N=C/c1ccccc1F	none
COCC(=O)Nc1ccc(Br)cc1C	Pf gametocyte 38.6
O=C1CN(c2cc(Cl)cc(Cl)c2)C(=O)CN1/N=C/c1cccnc1	Mdm2 ligase inh 77.0
CCCS(=O)(=O)c1nc(S(=O)(=O)c2ccc(C)cc2)c(N2CCCC2)s1	none (no result: Pf gametocyte)
COC(=O)[C@]1(C)N[C@H](c2ccc(-c3ccc(Cl)c(Cl)c3)c(OC)c2)[C@@H]2C(=O)N(C)C(=O)[C@@H]21	none (no result: L929 necroptosis, Mdm2 ligase inh, TNF necrop inh, Wee1 stabilizer)
COc1ccc(C(=O)Nc2ccc(-c3ccc(C)o3)cc2)cc1S(=O)(=O)N1CCOCC1	L929 necroptosis 83.8 (no result: Pf gametocyte)
COc1ccc(CCNC(=O)Cc2cc(OC)c(OC)cc2Br)cc1OC	none
COc1ccccc1-c1cc(C(=O)N/N=C/c2cccs2)c2ccccc2n1	Wee1 stabilizer 10.2 (no result: Pf gametocyte)
CSc1ccc(NC(=O)c2cccnc2)cc1C#N	Wee1 stabilizer 8.8
O=C1c2ccccc2C(=O)N1Cc1nc2ccccc2c(=O)n1CCCN1CCOCC1	none
Cc1cc(NCCCN2CCOCC2)n2ncc(-c3ccccc3)c2n1	Wee1 stabilizer 11
CCOC(=O)N1CCN(S(=O)(=O)c2ccc3[nH]cc(C(=O)O)c(=O)c3c2)CC1	none
Cc1c(Cl)c([N+](=O)[O-])nn1CCCC(=O)Nc1cccc(Cl)c1	none
COc1ccc(Nc2oc(-c3ccc(F)cc3)nc2C#N)cc1	Wee1 stabilizer 9.3
Cc1nc2ccccc2n1CC(=O)NCc1ccccc1	none (no result: Pf gametocyte)
Cc1nn(-c2ccccc2)c(N2CCCC2)c1C=O	Pf gametocyte 40.0
Cc1cc2nc(-c3ccccn3)c(-c3ccccn3)nc2cc1C	Wee1 stabilizer 9.3 (no result: Mdm2 ligase inh, Pf gametocyte)
O=C(CSc1nc2ccccc2c(=O)n1NC(=O)c1ccccc1)c1ccc(Cl)cc1	Wee1 stabilizer 9.3
Cc1cc(F)ccc1NCC(=O)Nc1ccc(Br)cc1C	none
CCOC(=O)N1CCN(C(=O)C2CCN(S(=O)(=O)c3ccc(OC)cc3)CC2)CC1	none
COc1ccc(C(C(=O)OC(C)CN(C)C)c2ccccc2)cc1 (centres undefined)	none
Cc1ccc(CN(c2ccc(C(=O)N3CCOCC3)cc2)S(C)(=O)=O)cc1	Wee1 stabilizer 10.0 (no result: Pf gametocyte)
O=C(NCc1cccnc1)C(=O)NCC1OCCN1S(=O)(=O)c1ccc(F)cc1 (centres undefined)	Wee1 stabilizer 9.2 (no result: L929 necroptosis, Mdm2 ligase inh, Pf gametocyte)
C/C(=C\c1ccccc1)CN1CCN(c2ccccc2F)CC1	none (no result: Pf gametocyte)
O=C(CSc1ccc2c(c1)OCCO2)Nc1ccc(Cl)cn1	Wee1 stabilizer 11
CC(=O)Nc1ccc(SCC(=O)Nc2ccc(Cl)cn2)cc1	none
O=C(N/N=C/c1cccc([N+](=O)[O-])c1)c1cccc(Br)c1	Wee1 stabilizer 9.4
